This passage reports EC50 and Activity results from ChEMBL document CHEMBL1148900, “Isolation and characterization of five new tetrasaccharide glycosides from the roots of Ipomoea stans and their cytotoxic activity” (2004).

Holding throughout (assay type): functional
One test relates to HCT-15. As to the kind of experiment: Cytotoxicity against human HCT15 cells after 72 hrs. The following applies: for EC50: HCT-15, 72 h, read-out: ED50 (the source's name). An outline of the steps:
(§1)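 Cells kept in RPMI with 10% FBS at 37 °C, 5% CO₂, 100% humidity. Log-phase cells were exposed in triplicate to 0.5–100 μg/mL of compound for 72 h at 37 °C. Cell concentration was measured by protein analysis. ED₅₀ (dose inhibiting 50% of control growth) was read from a semilog plot of concentration (μg/mL) against percent viable cells.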

Another test has as its system OVCAR-5. As to the kind of experiment: Cytotoxicity against human OVCAR5 cells after 72 hrs. The following applies: OVCAR-5, 72 h, read-out: ED50 (the source's name). An outline of the steps:
as §1

The subject of the next test is UISO-SQC1. As to the kind of experiment: (§2) Cytotoxicity against human UISO-SQC1 cells after 72 hrs. In short, it runs like this: as §1
Test [1] can be described thus: as §2. The following applies: UISO-SQC1, 72 h, read-out: ED50 (the source's name). In short, it runs like this: as §1

In brackets after ≈: the same amount, converted by molar mass. Activity calls are given as the source filed them. No cut-off for these calls is given here. Bounds are passed on as bounds.

In the case of `CCCCC[C@H]1CCCCCCCCCC(=O)O[C@@H]2[C@@H](O[C@@H]3O[C@H](C)[C@@H](OC(=O)C(C)C(C)O)[C@H](O)[C@H]3O)[C@H](C)O[C@@H](O[C@H]3[C@H](O[C@H]4[C@H](O1)O[C@H](C)[C@@H](O)[C@@H]4O)O[C@H](COC(=O)C(C)C(C)O)[C@@H](O)[C@@H]3O)[C@@H]2OC(=O)C(C)C` (some centres not stated) [STANSIN 1], the values for the EC50 in the test with HCT-15 and with OVCAR-5 were greater than 24 µg/mL and greater than 25 µg/mL, respectively.

With `CCCCC[C@H]1CCCCCCCCCC(=O)O[C@@H]2[C@@H](O[C@@H]3O[C@H](C)[C@@H](OC(=O)C(C)C(C)O)[C@H](O)[C@H]3O)[C@H](C)O[C@@H](O[C@H]3[C@H](O[C@H]4[C@H](O1)O[C@H](C)[C@@H](O)[C@@H]4O)O[C@H](COC(=O)C(C)C(C)O)[C@@H](O)[C@@H]3O)[C@@H]2OC(=O)C(C)CC` (some centres not stated) [STANSIN 3], the EC50 in the test with HCT-15 is greater than 24 µg/mL; in the test on OVCAR-5, greater than 25 µg/mL.

In the case of `CCCCC[C@H]1CCCCCCCCCC(=O)O[C@@H]2[C@@H](O[C@@H]3O[C@H](C)[C@@H](OC(=O)C(C)C(C)O)[C@H](O)[C@H]3O)[C@H](C)O[C@@H](O[C@H]3[C@H](O[C@H]4[C@H](O1)O[C@H](C)[C@@H](O)[C@@H]4O)O[C@H](COC(=O)C(C)C(C)O)[C@@H](O)[C@@H]3O)[C@@H]2OC(=O)CC(C)C` (some centres not stated) [STANSIN 2], the EC50 in the test with HCT-15 was greater than 24 µg/mL; in the test on OVCAR-5 it was greater than 25 µg/mL.

As for `CCCCC[C@H]1CCCCCCCCCC(=O)O[C@@H]2[C@@H](O[C@@H]3O[C@H](C)[C@@H](OC(=O)C(C)C)[C@H](O)[C@H]3O)[C@H](C)O[C@@H](O[C@H]3[C@H](O[C@H]4[C@H](O1)O[C@H](C)[C@@H](O)[C@@H]4O)O[C@H](CO)[C@@H](O)[C@@H]3O)[C@@H]2OC(=O)C(C)CC` (some centres not stated) [STANSIN 4], the result in the test on HCT-15 and with UISO-SQC1 was inactive. Also, the EC50 with OVCAR-5 stood at 5.5 µg/mL (≈ 5.45 µM).

Regarding `CCCCC[C@H]1CCCCCCCCCC(=O)O[C@@H]2[C@@H](O[C@@H]3O[C@H](C)[C@@H](OC(=O)C(C)CC)[C@H](O)[C@H]3O)[C@H](C)O[C@@H](O[C@H]3[C@H](O[C@H]4[C@H](O1)O[C@H](C)[C@@H](O)[C@@H]4O)O[C@H](CO)[C@@H](O)[C@@H]3O)[C@@H]2OC(=O)C(C)CC` (some centres not stated) [STANSIN 5], the results for the EC50 (in the test on HCT-15; in test [1]; in the test with OVCAR-5) were 24 µg/mL (≈ 23.5 µM), 4 µg/mL (≈ 3.91 µM) and 1.5 µg/mL (≈ 1.47 µM), respectively.
